Source: ChEMBL document CHEMBL1124451, “[(1H-imidazol-1-yl)methyl]- and [(3-pyridinyl)methyl]pyrroles as thromboxane synthetase inhibitors” (J Med Chem, 1989)

How the values were obtained:
[1] = molecular target: T1, Thromboxane-A synthase (Homo sapiens) (UniProt P24557); assay: Relative potency of thromboxane A2 synthetase as reduced ADP-induced aggregation of human platelet rich plasma compared to dazoxiben; assay type: functional, cell-free
T1 sequence (whole entry): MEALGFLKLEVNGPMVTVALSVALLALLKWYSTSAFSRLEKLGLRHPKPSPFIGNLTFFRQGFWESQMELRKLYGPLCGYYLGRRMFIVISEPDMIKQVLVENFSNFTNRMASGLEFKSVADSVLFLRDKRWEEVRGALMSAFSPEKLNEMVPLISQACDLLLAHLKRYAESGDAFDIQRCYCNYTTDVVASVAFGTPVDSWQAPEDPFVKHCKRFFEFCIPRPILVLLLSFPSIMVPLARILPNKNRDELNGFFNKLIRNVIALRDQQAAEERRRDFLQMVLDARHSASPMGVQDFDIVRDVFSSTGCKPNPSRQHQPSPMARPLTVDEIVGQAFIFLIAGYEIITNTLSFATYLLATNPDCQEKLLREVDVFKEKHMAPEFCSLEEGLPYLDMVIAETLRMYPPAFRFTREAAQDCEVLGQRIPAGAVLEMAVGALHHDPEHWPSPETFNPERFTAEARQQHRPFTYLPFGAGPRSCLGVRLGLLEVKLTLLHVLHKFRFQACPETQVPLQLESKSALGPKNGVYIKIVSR

[2] = system: Mus musculus; assay: Activity at 20 mg/kg given intravenously against mortality in a pulmonary thromboembolism model in mice (10 animals) at -3h; assay type: functional; settings: route intravenous
Method in brief: (§1)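 Male Swiss-Webster mice (22-26 g); test material given iv in 0.2 mL CMC before challenge (mostly at -3 h, one group at -1 h). At hour 0, collagen extract plus epinephrine hydrochloride given iv in 0.2 mL 0.9% saline via tail vein. The collagen amount was set per lot as the minimum giving 90-100% mortality in CMC-vehicle controls. Readout: % surviving at 24 h.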

[3] = system: Mus musculus; assay: Activity at 10 mg/kg given intravenously against mortality in a pulmonary thromboembolism model in mice (10 animals) at -3h; assay type: functional; settings: route intravenous; method in brief: as §1
[4] = organism: Homo sapiens; assay: In vitro inhibition of ADP-induced aggregation of human platelet rich plasma in the presence of pig aortal microsomes.; assay type: functional; settings: Aorta
Method in brief: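 Human citrated blood (0.38% citrate final), PRP by centrifugation at 200g, room temperature. Drug added to 1.0 mL PRP, 2 min at 37 °C with stirring (500 rpm), then pig aortal microsomes 3 min; microsome amount set by the dazoxiben standard. Aggregation induced by 5 μM ADP (final), read turbidimetrically.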

[5] = organism: Homo sapiens; assay: Relative potency to inhibit ADP-induced aggregation of human platelet rich plasma compared to that of dazoxiben, in vitro using pig aortal microsomes.; assay type: functional; settings: Aorta
[6] = system: Rattus norvegicus; assay: Concentration of thromboxane in serum of rats with 5/6 nephrectomy; when treated with compound at 205 mg/kg per day (n=4); assay type: functional, organism-based
Method in brief: (§2)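 Male Munich Wistar rats, 200-270 g, 5/6 renal ablation (right nephrectomy plus ligation of arterial branches to two-thirds of left kidney) under 50 mg/kg brevital ip. Drug given in drinking water from 1 week post-surgery: 500 mg/L (68 mg/kg/day), 1500 mg/L (205 mg/kg/day), or 3000 mg/L (410 mg/kg/day) after 9 weeks. TXB2 measured by radioimmunoassay in urine (8-11 weeks) and serum (10-13 weeks); controls received water.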

[7] = system: Rattus norvegicus; assay: Concentration of thromboxane in urine of rats with 5/6 nephrectomy; when treated with compound at 68 mg/kg per day (n=4); assay type: functional, organism-based; method in brief: as §2
[8] = system: Mus musculus; assay: Activity at 10 mg/kg given perorally against mortality in a pulmonary thromboembolism model in mice (10 animals) at -3h following oral administration; assay type: functional
Method in brief: (§3)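 Male Swiss-Webster mice (22-26 g), 10 per group (one group of 9); test material given po in 0.2 mL CMC at -1, -3, -5 or -18 h before challenge. At hour 0, collagen extract plus epinephrine hydrochloride given iv via tail vein in 0.9% saline. The collagen amount was titrated per lot to 90-100% mortality in vehicle controls. Readout: % surviving at 24 h.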

[9] = system: Mus musculus; assay: Effect of TXA2 Synthetase inhibition (topically) upon inflammation in 12-O-tetradecanoylphorbol acetate induced ear edema in mice; assay type: functional
[10] = system: Rattus norvegicus; assay: Percent inhibition of thromboxane from control in urine of rats with 5/6 nephrectomy at 68 mg/kg per day; assay type: functional; method in brief: as §2
[11] = system: Rattus norvegicus; assay: Effect of TXA2 Synthetase inhibition (perorally) upon inflammation in carrageenan induced rat paw edema in rats
[12] = system: Mus musculus; assay: Activity at 10 mg/kg given perorally against mortality in a pulmonary thromboembolism model in mice (10 animals) at -18h following oral administration; assay type: functional; method in brief: as §3
[13] = system: Mus musculus; assay: Activity at 25 mg/kg given intravenously against mortality in a pulmonary thromboembolism model in mice (10 animals) at 3 hr; assay type: functional; settings: route intravenous; method in brief: as §1
[14] = system: Rattus norvegicus; assay: Concentration of thromboxane in urine of rats with 5/6 nephrectomy; when treated with compound at 410 mg/kg per day (n=4); assay type: functional, organism-based; method in brief: as §2
[15] = system: Mus musculus; assay: Activity at 10 mg/kg given perorally against mortality in a pulmonary thromboembolism model in mice (10 animals) at -1h following oral administration; assay type: functional; method in brief: as §3
[16] = system: Rattus norvegicus; assay: Concentration of thromboxane in urine of rats with 5/6 nephrectomy; when treated with compound at 205 mg/kg per day (n=5); assay type: functional, organism-based; method in brief: as §2
[17] = system: Rattus norvegicus; assay: Concentration of thromboxane in serum of rats with 5/6 nephrectomy; when treated with compound at 410 mg/kg per day (n=4); assay type: functional, organism-based; method in brief: as §2
[18] = organism: Rattus norvegicus; assay: Effect of TXA2 Synthetase inhibition (perorally) upon inflammation in rat adjuvant-induced arthritis model; assay type: functional
[19] = system: Rattus norvegicus; assay: Total glomeruli with lesions was determined […], in kidneys of rats after dosing at 68 mg/kg per day for 9 weeks following by dosing with 410 mg/kg/day for 4 weeks; assay type: functional, Kidney
Method in brief: (§4)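 5/6 renal ablated male Munich Wistar rats received drug in drinking water: 205 mg/kg/day, or 68 mg/kg/day for 9 weeks then 410 mg/kg/day for 4 weeks; controls received water. Kidneys perfused with fixative at end of week 10 (205 group) or week 13. Glomeruli with lesions counted (mesangial proliferation, tubular hyaline casts, cortical interstitial inflammation, hydronephrosis); mean ± SEM.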

[20] = system: Mus musculus; assay: Activity at 6.25 mg/kg given intravenously against mortality in a pulmonary thromboembolism model in mice (10 animals) at 3 hr; assay type: functional; settings: route intravenous; method in brief: as §1
[21] = system: Rattus norvegicus; assay: Percent inhibition of thromboxane from control in serum of rats with 5/6 nephrectomy at 205 mg/kg per day; assay type: functional; method in brief: as §2
[22] = system: Rattus norvegicus; assay: Percent inhibition of thromboxane from control in urine of rats with 5/6 nephrectomy at 205 mg/kg per day; assay type: functional; method in brief: as §2
[23] = system: Mus musculus; assay: Activity at 12.5 mg/kg given intravenously against mortality in a pulmonary thromboembolism model in mice (10 animals) at 3 hr; assay type: functional; settings: route intravenous; method in brief: as §1
[24] = system: Mus musculus; assay: Effect of TXA2 Synthetase inhibition (perorally) upon inflammation in oxazolone induced delayed hypersensitivity ear edema in mice; assay type: functional
Method in brief: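 Oxazolone-induced delayed hypersensitivity ear edema in mice; test material dosed orally at 25 mg/kg.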

[25] = system: Rattus norvegicus; assay: Percent inhibition of thromboxane from control in serum of rats with 5/6 nephrectomy at 410 mg/kg per day; assay type: functional; method in brief: as §2
[26] = system: Mus musculus; assay: Activity at 10 mg/kg given perorally against mortality in a pulmonary thromboembolism model in mice (10 animals) at 1 hr; assay type: functional; settings: route oral; method in brief: as §3
[27] = system: Rattus norvegicus; assay: Total glomeruli with lesions was determined […], in kidneys of rats after dosing with compound at 205 mg/kg per day; assay type: functional, Kidney; method in brief: as §4
[28] = system: Mus musculus; assay: Activity at 10 mg/kg given perorally against mortality in a pulmonary thromboembolism model in mice (10 animals) at -5h following oral administration; assay type: functional; method in brief: as §3
[29] = system: Rattus norvegicus; assay: Percent inhibition of thromboxane from control in urine of rats with 5/6 nephrectomy at 410 mg/kg per day; assay type: functional; method in brief: as §2
[30] = system: Mus musculus; assay: Effect of TXA2 Synthetase inhibition (topically) upon inflammation in arachidonic acid induced ear edema in mice; assay type: functional
Method in brief: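 Arachidonic acid-induced ear edema in mice; test material applied topically at 2 mg/mouse.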

[31] = organism: Mus musculus; assay: Effect of TXA2 Synthetase inhibition (perorally) upon inflammation in phenoylquinone-induced writhing in mice; assay type: functional

In the case of C/C(=C/c1ccc(Cc2cccnc2)n1-c1ccccc1)C(=O)O, the Relative potency [1] is reported as 0.08.

C/C(=C/c1ccc(Cc2cccnc2)n1C)C(=O)O gave a Relative potency [1] of 46, a survival at 20 mg/kg [2] of 30% and a survival at 10 mg/kg [3] of 0%.

For C/C(=C\c1cc(Cn2ccnc2)n(C)c1)C(=O)O, the Relative potency [1] was 1.3.

CCOC(=O)/C(C)=C\c1ccc(Cc2cccnc2)n1CC(C)(C)C was tested, and the IC50 [4] was 57 µM and the Relative potency [5] was 0.03.

For C/C(=C/c1ccc(Cn2ccnc2)n1C)C(=O)O, the Concentration [6] was 10 ng/day, the Concentration [7] was 42 ng/day and the survival at 10 mg/kg [8] was 40%. It also gave a Dose [9] of 0.5 mg mouse-1, an inhibition in vivo at 68 mg/kg/day [10] of 78.9% and a Dose [11] of 10 mg rat-1. For the same compound, the survival at 10 mg/kg [12] was 10%, the survival at 25 mg/kg [13] was 90% and the Concentration [14] was 59 ng/day. The survival at 10 mg/kg [15] was 40%, the Relative potency [1] was 2.2 and the Concentration [16] was 45 ng/day. The Concentration [17] was 36 ng/day, the Dose [18] was 4.25 mg rat-1 and the Total glomeruli [19] was 8. It also gave a survival at 6.25 mg/kg [20] of 70%, an inhibition in vivo at 205 mg/kg/day [21] of 98% and an inhibition in vivo at 205 mg/kg/day [22] of 77.4%. The survival at 12.5 mg/kg [23] was 70%, the Dose [24] was 25 mg/kg and the inhibition in vivo at 410 mg/kg/day [25] was 92.8%. For the same compound, the survival at 10 mg/kg [26] was 50%, the Total glomeruli [27] was 13 and the survival at 10 mg/kg [28] was 30%. For the same compound, the inhibition in vivo at 410 mg/kg/day [29] was 70.4%, the Dose [30] was 2 mg mouse-1 and the Dose [31] was 3 mg mouse-1.

With CCOC(=O)/C(C)=C\c1cc(Cc2cccnc2)n(C(C)(C)C)c1 the IC50 [4] was 3.2 µM and the Relative potency [5] was 0.59.
